The target in one series is T1, Urea transporter 2 (Rattus norvegicus, UniProt Q62668).
T1 sequence (Q62668 whole entry): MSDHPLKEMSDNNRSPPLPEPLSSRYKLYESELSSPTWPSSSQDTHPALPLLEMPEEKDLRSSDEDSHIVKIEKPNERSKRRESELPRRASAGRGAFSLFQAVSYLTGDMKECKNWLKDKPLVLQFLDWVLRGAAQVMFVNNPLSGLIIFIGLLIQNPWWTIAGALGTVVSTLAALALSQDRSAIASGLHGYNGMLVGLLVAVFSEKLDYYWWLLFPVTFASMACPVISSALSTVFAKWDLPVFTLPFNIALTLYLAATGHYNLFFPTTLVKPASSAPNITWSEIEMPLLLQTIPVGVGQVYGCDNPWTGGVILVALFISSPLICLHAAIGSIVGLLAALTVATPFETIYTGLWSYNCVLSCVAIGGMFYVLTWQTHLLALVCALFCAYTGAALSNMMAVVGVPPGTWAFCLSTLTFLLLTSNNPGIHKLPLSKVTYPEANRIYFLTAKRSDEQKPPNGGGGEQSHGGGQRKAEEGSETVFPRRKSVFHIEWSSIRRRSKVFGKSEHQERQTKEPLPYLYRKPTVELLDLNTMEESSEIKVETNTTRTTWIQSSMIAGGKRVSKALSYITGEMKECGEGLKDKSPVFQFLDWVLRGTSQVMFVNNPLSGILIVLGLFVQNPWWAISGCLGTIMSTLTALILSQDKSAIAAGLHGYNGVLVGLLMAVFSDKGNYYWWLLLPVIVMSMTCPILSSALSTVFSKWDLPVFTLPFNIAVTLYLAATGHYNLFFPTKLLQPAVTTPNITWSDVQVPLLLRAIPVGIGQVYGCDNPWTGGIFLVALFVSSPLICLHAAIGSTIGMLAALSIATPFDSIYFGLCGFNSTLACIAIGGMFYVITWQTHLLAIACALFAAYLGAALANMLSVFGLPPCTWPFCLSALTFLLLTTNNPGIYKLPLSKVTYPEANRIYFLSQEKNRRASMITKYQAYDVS
Nature of the series: Inhibition of rat UT-A1 expressed in MDCK cells incubated for 15 mins by fluorescence plate reader assay. The format is cell-based.

A further series addresses T2, Urea transporter 1 (Rattus norvegicus, UniProt P97689).
T2 sequence (P97689 whole entry): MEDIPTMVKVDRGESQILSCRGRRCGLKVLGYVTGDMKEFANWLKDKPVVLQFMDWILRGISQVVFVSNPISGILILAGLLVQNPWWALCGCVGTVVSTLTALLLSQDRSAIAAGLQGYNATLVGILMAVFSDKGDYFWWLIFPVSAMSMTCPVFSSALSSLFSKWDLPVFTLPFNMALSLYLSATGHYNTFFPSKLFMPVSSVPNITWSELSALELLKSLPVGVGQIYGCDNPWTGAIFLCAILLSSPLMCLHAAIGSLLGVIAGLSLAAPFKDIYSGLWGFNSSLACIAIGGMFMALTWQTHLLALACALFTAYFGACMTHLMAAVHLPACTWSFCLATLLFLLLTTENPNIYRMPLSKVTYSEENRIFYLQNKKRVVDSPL
Nature of the series: Inhibition of rat UT-B incubated for 15 mins. In short, it runs like this:
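Rat whole blood diluted to ~1.5% hematocrit in PBS with 1.25 M acetamide and 5 mM glucose; compound incubated 15 min, then cells mixed into isomolar buffer; lysis read by absorbance at 710 nm. Isomolar buffer as non-lysed and 0.7 mM phloretin as lysed control; % lysis computed from these; mean ± SEM, n = 3.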

The test system of a further series is MDCK. Nature of the series: Cytotoxicity against dog MDCK cells at 10 uM after 24 hrs by alamar blue assay. The format is cell-based, Canis lupus familiaris. In outline: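 MDCK cells stably co-expressing rat UT-A1, YFP-H148Q/V163S and human AQP1 grown 24 h at 37 °C, then exposed to compound at 10 µM for 24 h; viability read by AlamarBlue; mean ± SEM, n = 3.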
In general terms: Alamar Blue is a resazurin reagent that responds to reducing activity.

Series [1] is described as follows: Metabolic stability in Sprague-Dawley rat liver microsomes assessed as compound remaining at 5 uM preincubated for 5 mins followed by NADPH addition and measured at 15 mins by LC/MS analysis. The format is ADME, Microsome. Particulars: time 20 min, read-out: Stabilty. In short, it runs like this: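 Compound at 5 µM preincubated 5 min at 37 °C with male Sprague-Dawley rat liver microsomes (1 mg protein/mL) in 0.1 M PBS pH 7.4. 1 mM NADPH then added, incubation continued at 37 °C for set times, then chilled and EtOAc-extracted. Parent compound measured by LC/MS as peak area/internal standard ratio; mean ± SEM, n = 3.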

The target of series [2] is T3, Urea transporter 2 (Rattus norvegicus) (UniProt Q62668).
T3 sequence (whole entry): T1 sequence (Q62668 whole entry)
Nature of the series: Reversible inhibition of rat UT-A1 expressed in MDCK cells at 0.5 uM incubated for 15 mins followed by compound washing for 15 mins. Type of series: cell-based. In short, it runs like this:
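MDCK cells stably expressing rat UT-A1, AQP1 and YFP sensor incubated with 0.5 µM compound for 15 min, washed with PBS for 15 min, then assayed for UT-A1 urea transport by fluorescence plate reader.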

Series [3] deals with T3, Urea transporter 2 (Rattus norvegicus). The series is described as follows: Noncompetitive inhibition of rat UT-A1 expressed in MDCK cells assessed as inhibition of urea transport. The format is cell-based.
The target is the same in series [4]. The series is described as follows: Inhibition of rat UT-A1 expressed in MDCK cells at 0.5 uM by fluorescence plate reader assay. Type of series: cell-based. Particulars: time 100-500 sec. In short, it runs like this:
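MDCK cells stably expressing rat UT-A1, human AQP1 and YFP volume sensor; compound at 0.5 µM added at different times before assay; urea transport followed by YFP fluorescence on a plate reader; DMSO as 0% and phloretin as 100% inhibition.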

Calls of active or inactive are those of the source. The calls are words filed in the database; no cut-off is given here.

The source of these data is ChEMBL document CHEMBL4834390, “Nanomolar-Potency 1,2,4-Triazoloquinoxaline Inhibitors of the Kidney Urea Transporter UT-A1” (J Med Chem, 2018).

Turning to `CCc1nnc2c(Oc3ccc(NS(=O)(=O)c4cc(C)ccc4OC)cc3)nc3ccccc3n12`, the half-maximal inhibitory concentration (IC50) (as a rule, the concentration needed to halve the response being measured) at Urea transporter 2 is 0.7 µM. `CCc1nnc2c(Oc3ccc(NS(=O)(=O)c4cc(Cl)ccc4OC)cc3)nc3cc(C)c(C)cc3n12` came in with an IC50 at Urea transporter 2 of 1.4 µM. The same measure, in the same setting: as for `Cc1ccc(C)c(S(=O)(=O)Nc2ccc(Oc3nc4ccccc4n4cnnc34)cc2)c1`, the figure is 1.5 µM. Take `COc1ccc(Cl)cc1S(=O)(=O)Nc1cccc(O)c1`: the concentration for half-maximal inhibition (IC50) against Urea transporter 2 is 6 µM; at Urea transporter 1, 14 µM.

On Urea transporter 2, `COc1ccc(Cl)cc1S(=O)(=O)Nc1ccc(Oc2nc3cc(C)c(C)cc3n3c(C(C)C)nnc23)cc1` yielded an IC50 of 1.2 µM. Turning to `COc1ccc(Cl)cc1S(=O)(=O)Nc1ccc(Oc2nc3ccccc3n3c(C(C)C)nnc23)cc1`, the half-maximal inhibitory concentration (IC50) against Urea transporter 2 was 0.3 µM. As for `COc1ccc(C)cc1S(=O)(=O)Nc1ccc(Oc2nc3cc(F)c(F)cc3n3cnnc23)cc1`, at Urea transporter 2, half-maximal inhibition (IC50) was put at 1.5 µM.

`COc1ccc(C)cc1S(=O)(=O)Nc1ccc(Oc2nc3ccccc3n3c(C(C)C)nnc23)cc1` returned a half-inhibitory concentration (IC50) against Urea transporter 2 of 0.5 µM. On the same count and under the same terms, the same measure for `O=S(=O)(Nc1ccc(Oc2nc3ccccc3n3cnnc23)cc1)c1ccccc1Cl`: 5 µM; for `COc1ccc(C)cc1S(=O)(=O)Nc1ccc(Oc2nc3ccccc3n3cnnc23)cc1`: 1.1 µM. The same measure, in the same setting: the same measure for `CCCc1nnc2c(Oc3ccc(NS(=O)(=O)c4cc(C)ccc4OC)cc3)nc3ccccc3n12`: 0.4 µM; for `COc1ccc(Cl)cc1S(=O)(=O)Nc1ccc(Oc2nc3cc(C)c(C)cc3n3cnnc23)cc1`: 2.7 µM. Same read-out and setting: as for `Cc1ccc(C)c(S(=O)(=O)Nc2ccc(Oc3nc4ccccc4n4c(C)nnc34)cc2)c1`, the figure is over 20 µM; as for `COc1ccc(Cl)c(S(=O)(=O)Nc2ccc(Oc3nc4ccccc4n4cnnc34)cc2)c1`, over 20 µM; as for `CCCCc1nnc2c(Oc3ccc(NS(=O)(=O)c4cc(Cl)ccc4OC)cc3)nc3ccccc3n12`, 0.2 µM. On to `COc1ccc(Cl)cc1S(=O)(=O)Nc1ccc(Nc2nc3ccccc3n3cnnc23)cc1`, for which the concentration for half-maximal inhibition (IC50) on Urea transporter 2 is over 20 µM. Consider `COc1ccc(Cl)cc1S(=O)(=O)Nc1ccc(Oc2nc3ccccc3n3cnnc23)cc1`, for which the values for the IC50 against Urea transporter 2 and on Urea transporter 1 were 0.8 µM and 4 µM, respectively. The Activity entry in the series with MDCK is reported as “Non-Toxic”. Compound `O=S(=O)(Nc1ccc(Oc2nc3ccccc3n3cnnc23)cc1)c1cccc(Cl)c1` registered a 50% inhibitory concentration (IC50) at Urea transporter 2 of over 20 µM.

In turn, `COc1ccc(Cl)c(S(=O)(=O)Nc2cccc(Nc3nc4ccccc4n4cnnc34)c2)c1` yielded an IC50 against Urea transporter 2 of over 20 µM. `COc1ccc(C)cc1S(=O)(=O)Nc1ccc(Oc2nc3ccccc3n3c(C)nnc23)cc1`: the half-maximal inhibitory concentration (IC50) at Urea transporter 2 is over 20 µM. With `CCc1nnc2c(Oc3ccc(NS(=O)(=O)c4cc(C)ccc4C)cc3)nc3ccccc3n12`, it took 0.75 µM to reach half-maximal inhibition at Urea transporter 2 (IC50). The compound `COc1ccc(Cl)cc1S(=O)(=O)Nc1ccc(Oc2nc3cc(Cl)c(Cl)cc3n3cnnc23)cc1` had a half-maximal inhibitory concentration (IC50) against Urea transporter 2 of over 20 µM. Regarding `Cc1ccccc1S(=O)(=O)Nc1ccc(Oc2nc3ccccc3n3cnnc23)cc1`, the IC50 on Urea transporter 2 was found to be 8 µM. As for `CC(=O)Nc1ccc(-c2noc(C3CCCN(C(=O)c4ccccc4F)C3)n2)cc1` (stereo not drawn), the IC50 against Urea transporter 2 is 3 µM; on Urea transporter 1, over 50 µM.

With `O=C(Nc1ccon1)c1cc(-c2ccccc2)nc2ccccc12`, the 50% inhibitory concentration (IC50) against Urea transporter 2 was 2 µM; against Urea transporter 1, over 100 µM. As to `CCCc1nnc2c(Oc3ccc(NS(=O)(=O)c4cc(C)ccc4C)cc3)nc3ccccc3n12`, the half-inhibitory concentration (IC50) at Urea transporter 2 turned out to be 0.5 µM. Take `COc1ccc(Cl)cc1S(=O)(=O)Nc1ccc2nc(SC)sc2c1`: the results for the 50% inhibitory concentration (IC50) on Urea transporter 2 and on Urea transporter 1 were 5 µM and 10 µM, respectively. Take `COc1ccc(Cl)cc1S(=O)(=O)Nc1ccc(Oc2nc3ccccc3n3c(C)nnc23)cc1`: the 50% inhibitory concentration (IC50) at Urea transporter 2 is over 20 µM. `COc1ccc(Cl)c(S(=O)(=O)Nc2cccc(Oc3nc4ccccc4n4cnnc34)c2)c1` came in with an IC50 at Urea transporter 2 of over 20 µM. Regarding `CCOc1nnc2c(Oc3ccc(NS(=O)(=O)c4cc(C)ccc4OC)cc3)nc3ccccc3n12`, the half-inhibitory concentration (IC50) at Urea transporter 2 was 1.5 µM. At Urea transporter 2, `CCCc1nnc2c(Oc3ccc(NS(=O)(=O)c4cc(Cl)ccc4OC)cc3)nc3cc(C)c(C)cc3n12` gave an IC50 of 0.4 µM. Moreover, in series [1], the remaining at 0.25 h, 5 µM amounted to 25%. On to `COC(=O)c1sc2nc3c(cc2c1N)CN(Cc1ccccc1)CC3`, for which the IC50 against Urea transporter 2 and at Urea transporter 1 was 3 µM in each case. At Urea transporter 2, `CCCCc1nnc2c(Oc3ccc(NS(=O)(=O)c4cc(C)ccc4OC)cc3)nc3ccccc3n12` registered a concentration for half-maximal inhibition (IC50) of 0.4 µM.

In turn, `COc1ccc(Cl)cc1S(=O)(=O)Nc1cccc(Oc2nc3ccccc3n3cnnc23)c1` yielded an IC50 at Urea transporter 2 of over 20 µM. Compound `COc1ccc(Cl)cc1S(=O)(=O)Nc1ccc(Oc2nc3cc(F)c(F)cc3n3cnnc23)cc1` yielded a 50% inhibitory concentration (IC50) against Urea transporter 2 of 1.2 µM. `COc1ccc(Cl)c(S(=O)(=O)Nc2ccc(Nc3nc4ccccc4n4cnnc34)cc2)c1`: the 50% inhibitory concentration (IC50) against Urea transporter 2 was over 20 µM.

Take `CCCc1nnc2c(Oc3ccc(NS(=O)(=O)c4cc(Cl)ccc4OC)cc3)nc3ccccc3n12`: the IC50 at Urea transporter 2 is 0.15 µM; against Urea transporter 1, 2 µM. The inhibition result in series [2], in series [3] and in series [4] was “Active” in each case. The Activity result in the series with MDCK was “Non-Toxic”. Further, the remaining at 0.25 h, 5 µM in series [1] was 40%. Turning to `COc1ccc(-c2cccc(-c3ccn(Cc4csc(C)n4)n3)c2)nn1`, the IC50 amounted to 1.5 µM against Urea transporter 2 and 31 µM against Urea transporter 1. On Urea transporter 2, `Cc1ccc(C)c(S(=O)(=O)Nc2ccc(Oc3nc4ccccc4n4c(C(C)C)nnc34)cc2)c1` registered a concentration for half-maximal inhibition (IC50) of 0.6 µM. Turning to `CCOc1nnc2c(Oc3ccc(NS(=O)(=O)c4cc(Cl)ccc4OC)cc3)nc3ccccc3n12`, the concentration for half-maximal inhibition (IC50) against Urea transporter 2 was 1.2 µM. With `CCc1nnc2c(Oc3ccc(NS(=O)(=O)c4cc(Cl)ccc4OC)cc3)nc3ccccc3n12`, half-maximal inhibition against Urea transporter 2 (IC50) required 0.5 µM.

As for `CCCCc1nnc2c(Oc3ccc(NS(=O)(=O)c4cc(C)ccc4C)cc3)nc3ccccc3n12`, inhibition at Urea transporter 2 was half-maximal at 0.8 µM (IC50). At Urea transporter 2, `O=S(=O)(Nc1ccc(Oc2nc3ccccc3n3cnnc23)cc1)c1ccccc1OC(F)(F)F` gave a 50% inhibitory concentration (IC50) of 20 µM.
